{"source": "ChEMBL document CHEMBL4834429", "about": "“Discovery of Nanomolar Melanocortin-3 Receptor (MC3R)-Selective Small Molecule Pyrrolidine Bis-Cyclic Guanidine Agonist Compounds Via a High-Throughput \"Unbiased\" Screening Campaign” (J Med Chem, 2021)", "format_in_all_cases": "functional, cell-based", "key": {"Melanocortin receptor 4 [1]": {"target": "T1, Melanocortin receptor 4 (Mus musculus, UniProt P56450)", "T1 sequence (P56450 whole entry)": "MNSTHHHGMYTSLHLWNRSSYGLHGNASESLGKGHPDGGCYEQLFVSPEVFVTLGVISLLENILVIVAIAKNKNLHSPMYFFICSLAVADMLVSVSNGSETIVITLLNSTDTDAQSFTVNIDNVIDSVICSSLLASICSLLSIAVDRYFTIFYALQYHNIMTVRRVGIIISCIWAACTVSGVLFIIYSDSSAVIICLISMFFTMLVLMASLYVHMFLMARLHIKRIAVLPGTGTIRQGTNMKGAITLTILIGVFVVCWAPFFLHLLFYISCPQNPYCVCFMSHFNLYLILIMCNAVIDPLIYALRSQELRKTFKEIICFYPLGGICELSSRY", "assay": "Agonist activity at mouse melanocortin receptor 4 expressed in HEK293 cells assessed as stimulation of intracellular cAMP accumulation incubated for 24 hrs by beta-galactosidase reporter gene assay", "procedure,_shortened": "(§1)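 After lysis, ONPG hydrolysis was read at 405 nm and normalized to Bradford protein and maximal NDP-MSH response. Duplicates, ≥3 independent experiments; 100 μM dropped from fits where toxic.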"}, "[2]": {"target": "Melanocyte-stimulating hormone receptor (Mus musculus, UniProt Q01727)", "sequence (Q01727 whole entry)": "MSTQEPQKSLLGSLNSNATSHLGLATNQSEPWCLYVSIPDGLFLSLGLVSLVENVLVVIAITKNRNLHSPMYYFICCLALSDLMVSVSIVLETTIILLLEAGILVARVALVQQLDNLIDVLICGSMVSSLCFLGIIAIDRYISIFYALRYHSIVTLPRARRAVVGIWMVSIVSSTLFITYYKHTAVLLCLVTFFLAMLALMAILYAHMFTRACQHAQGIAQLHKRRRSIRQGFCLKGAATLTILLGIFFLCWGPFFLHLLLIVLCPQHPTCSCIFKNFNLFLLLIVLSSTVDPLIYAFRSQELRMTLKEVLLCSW", "assay": "Agonist activity at mouse melanocortin receptor 1 expressed in HEK293 cells assessed as stimulation of intracellular cAMP accumulation incubated for 24 hrs by beta-galactosidase reporter gene assay"}, "[3]": {"target": "Melanocortin receptor 4 (Mus musculus) (UniProt P56450)", "sequence (P56450 whole entry)": "as the sequence (P56450 whole entry) above", "assay": "Agonist activity at mouse melanocortin receptor 4 expressed in HEK293 cells assessed as stimulation of intracellular cAMP accumulation at 10 uM incubated for 24 hrs by beta-galactosidase reporter gene assay relative to control", "procedure,_shortened": "as §1"}, "Melanocortin receptor 5": {"target": "Melanocortin receptor 5 (Mus musculus, UniProt P41149)", "sequence (P41149 whole entry)": "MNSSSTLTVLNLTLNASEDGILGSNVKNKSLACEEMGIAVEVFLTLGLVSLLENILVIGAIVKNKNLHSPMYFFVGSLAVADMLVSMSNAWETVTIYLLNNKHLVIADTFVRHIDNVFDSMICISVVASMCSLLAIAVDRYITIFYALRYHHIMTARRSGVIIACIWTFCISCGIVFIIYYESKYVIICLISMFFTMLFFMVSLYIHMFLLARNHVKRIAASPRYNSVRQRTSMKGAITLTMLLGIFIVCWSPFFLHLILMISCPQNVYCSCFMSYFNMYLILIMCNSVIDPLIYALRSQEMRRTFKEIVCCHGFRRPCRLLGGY", "assay": "Agonist activity at mouse melanocortin receptor 5 expressed in HEK293 cells assessed as stimulation of intracellular cAMP accumulation incubated for 24 hrs by beta-galactosidase reporter gene assay"}, "Melanocortin receptor 3 [4]": {"target": "T2, Melanocortin receptor 3 (Mus musculus, UniProt P33033)", "T2 sequence (P33033 whole entry)": "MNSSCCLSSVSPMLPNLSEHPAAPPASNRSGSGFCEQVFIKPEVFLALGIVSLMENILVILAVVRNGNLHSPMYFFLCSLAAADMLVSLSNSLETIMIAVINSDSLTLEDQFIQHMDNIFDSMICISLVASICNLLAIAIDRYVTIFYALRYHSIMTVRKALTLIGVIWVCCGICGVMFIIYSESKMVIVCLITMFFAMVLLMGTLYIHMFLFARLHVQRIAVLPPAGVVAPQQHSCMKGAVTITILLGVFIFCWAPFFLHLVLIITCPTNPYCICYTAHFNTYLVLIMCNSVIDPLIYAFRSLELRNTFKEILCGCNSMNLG", "assay": "Agonist activity at mouse melanocortin receptor 3 expressed in HEK293 cells assessed as stimulation of intracellular cAMP accumulation incubated for 24 hrs by beta-galactosidase reporter gene assay"}, "Melanocortin receptor 4 [5]": {"target": "T1, Melanocortin receptor 4", "assay": "Antagonist activity at mouse melanocortin receptor 4 expressed in HEK293 cells assessed as inhibition of NDP-MSH-induced intracellular cAMP accumulation incubated for 24 hrs by beta-galactosidase reporter gene assay", "settings": "read-out: pA2 (converted)"}, "Melanocortin receptor 3 [6]": {"target": "T2, Melanocortin receptor 3", "assay": "Antagonist activity at mouse melanocortin receptor 3 expressed in HEK293 cells assessed as inhibition of NDP-MSH-induced intracellular cAMP accumulation incubated for 24 hrs by beta-galactosidase reporter gene assay"}, "[7]": {"target": "Melanocyte-stimulating hormone receptor (Mus musculus) (UniProt Q01727)", "sequence (Q01727 whole entry, looked up)": "as the sequence (Q01727 whole entry) above", "assay": "Agonist activity at mouse melanocortin receptor 1 expressed in HEK293 cells assessed as stimulation of intracellular cAMP accumulation at 10 uM incubated for 24 hrs by beta-galactosidase reporter gene assay relative to control", "procedure,_shortened": "as §1"}, "[8]": {"target": "Melanocortin receptor 3 (Mus musculus) (UniProt P33033)", "sequence (P33033 whole entry)": "as the sequence (P33033 whole entry) above", "assay": "Agonist activity at mouse melanocortin receptor 3 expressed in HEK293 cells assessed as stimulation of intracellular cAMP accumulation at 10 uM incubated for 24 hrs by beta-galactosidase reporter gene assay relative to control", "settings": "filed as agonist", "procedure,_shortened": "as §1"}}}
{"smiles": "CC(C)C[C@@H]1CNC(=N)N1C[C@@H]1CCCN1C[C@@H](CC1CCCCC1)N1C[C@@H]([C@@H](C)O)N(CC2CCC(C(C)(C)C)CC2)C1=N", "note": "(stereo partly specified)", "values": [{"measurement": "EC50", "setting": "Melanocortin receptor 4 [1]", "result": 0.27, "unit": "µM"}, {"measurement": "EC50", "setting": "[2]", "result": 0.3, "unit": "µM"}, {"measurement": "Emax", "setting": "[3]; filed as agonist", "result": 45, "unit": "%"}, {"measurement": "EC50", "setting": "Melanocortin receptor 5", "result": 0.14, "unit": "µM"}, {"measurement": "EC50", "setting": "Melanocortin receptor 3 [4]", "result": 0.21, "unit": "µM"}]}
{"smiles": "CC(C)[C@@H]1CNC(=N)N1C[C@@H]1CCCN1C[C@@H](CC1CCCCC1)N1C[C@@H]([C@@H](C)O)N(CC2CCC(C(C)(C)C)CC2)C1=N", "note": "(stereo partly specified)", "values": [{"measurement": "EC50", "setting": "[2]", "result": 0.3, "unit": "µM"}, {"measurement": "Emax", "setting": "[3]; filed as agonist", "result": 41, "unit": "%"}, {"measurement": "EC50", "setting": "Melanocortin receptor 5", "result": 0.15, "unit": "µM"}, {"measurement": "EC50", "setting": "Melanocortin receptor 3 [4]", "result": 0.22, "unit": "µM"}, {"measurement": "Kb", "setting": "Melanocortin receptor 4 [5]", "result": 1.26, "unit": "µM"}]}
{"smiles": "CC(C)CCCN1C(=N)N([C@H](CC2CCCCC2)CN2CCC[C@H]2CN2C(=N)NC[C@H]2C(C)C)C[C@H]1[C@@H](C)O", "values": [{"measurement": "EC50", "setting": "[2]", "result": 0.7, "unit": "µM"}, {"measurement": "EC50", "setting": "Melanocortin receptor 5", "result": 0.74, "unit": "µM"}, {"measurement": "EC50", "setting": "Melanocortin receptor 3 [4]", "result": 5.2, "unit": "µM"}]}
{"smiles": "CC(C)CCCN1C(=N)N([C@H](Cc2ccccc2)CN2CCC[C@H]2CN2C(=N)NC[C@H]2C(C)C)C[C@H]1C(C)C", "values": [{"measurement": "EC50", "setting": "Melanocortin receptor 3 [6]", "result": "> 100", "unit": "µM"}, {"measurement": "EC50", "setting": "[2]", "result": 10.2, "unit": "µM"}, {"measurement": "Emax", "setting": "[3]", "result": 21, "unit": "%"}, {"measurement": "EC50", "setting": "Melanocortin receptor 5", "result": 1.6, "unit": "µM"}]}
{"smiles": "CC(C)[C@@H]1CNC(=N)N1C[C@@H]1CCCN1C[C@@H](Cc1ccccc1)N1C[C@@H](C(C)C)N(CC23CC4CC(CC(C4)C2)C3)C1=N", "values": [{"measurement": "EC50", "setting": "[2]", "result": 47.8, "unit": "µM"}, {"measurement": "Emax", "setting": "[3]; filed as agonist", "result": 54, "unit": "%"}, {"measurement": "EC50", "setting": "Melanocortin receptor 5", "result": 0.66, "unit": "µM"}, {"measurement": "EC50", "setting": "Melanocortin receptor 3 [4]", "result": 4, "unit": "µM"}]}
{"smiles": "CC(C)C[C@@H]1CNC(=N)N1C[C@@H]1CCCN1C[C@@H](CC1CCCCC1)N1C[C@@H]([C@@H](C)O)N(CC23CC4CC(CC(C4)C2)C3)C1=N", "values": [{"measurement": "EC50", "setting": "Melanocortin receptor 4 [1]", "result": 0.65, "unit": "µM"}, {"measurement": "EC50", "setting": "[2]", "result": 0.33, "unit": "µM"}, {"measurement": "Emax", "setting": "[3]; filed as agonist", "result": 55, "unit": "%"}, {"measurement": "EC50", "setting": "Melanocortin receptor 5", "result": 0.34, "unit": "µM"}, {"measurement": "EC50", "setting": "Melanocortin receptor 3 [4]", "result": 0.24, "unit": "µM"}]}
{"smiles": "O=C(N[C@@H](Cc1ccc(Cl)cc1)C(=O)N1CCC(Cn2cncn2)(C2CCCCC2)CC1)[C@H]1Cc2ccccc2CN1", "values": [{"measurement": "EC50", "setting": "Melanocortin receptor 4 [1]", "result": 0.0009, "unit": "µM"}]}
{"smiles": "CC(C)C[C@@H]1CNC(=N)N1C[C@@H]1CCCN1C[C@@H](Cc1ccccc1)N1C[C@@H]([C@@H](C)O)N(CC23CC4CC(CC(C4)C2)C3)C1=N", "values": [{"measurement": "Emax", "setting": "[3]; filed as agonist", "result": 58, "unit": "%"}, {"measurement": "EC50", "setting": "Melanocortin receptor 5", "result": 0.81, "unit": "µM"}, {"measurement": "Emax", "setting": "[7]; filed as agonist", "result": 41, "unit": "%"}, {"measurement": "EC50", "setting": "Melanocortin receptor 3 [4]", "result": 0.36, "unit": "µM"}, {"measurement": "Kb", "setting": "Melanocortin receptor 4 [5]", "result": 1.58, "unit": "µM"}]}
{"smiles": "CCC[C@@H]1CN([C@H](Cc2ccccc2)CN2CCC[C@H]2CN2C(=N)NC[C@H]2CC(C)C)C(=N)N1CC12CC3CC(CC(C3)C1)C2", "values": [{"measurement": "EC50", "setting": "Melanocortin receptor 4 [1]", "result": 1.33, "unit": "µM"}, {"measurement": "EC50", "setting": "[2]", "result": 7, "unit": "µM"}, {"measurement": "EC50", "setting": "Melanocortin receptor 5", "result": 0.61, "unit": "µM"}, {"measurement": "Emax", "setting": "[8]", "result": 74, "unit": "%"}]}
{"smiles": "CC(C)[C@@H]1CNC(=N)N1C[C@@H]1CCCN1C[C@@H](CC1CCCCC1)N1C[C@@H](C(C)C)N(CC23CC4CC(CC(C4)C2)C3)C1=N", "values": [{"measurement": "EC50", "setting": "[2]", "result": 0.3, "unit": "µM"}, {"measurement": "Emax", "setting": "[3]; filed as agonist", "result": 40, "unit": "%"}, {"measurement": "EC50", "setting": "Melanocortin receptor 5", "result": 0.58, "unit": "µM"}, {"measurement": "EC50", "setting": "Melanocortin receptor 3 [4]", "result": 3.7, "unit": "µM"}]}
{"smiles": "CC(C)[C@@H]1CNC(=N)N1C[C@@H]1CCCN1C[C@@H](Cc1ccccc1)N1C[C@@H](C(C)C)N(CC2CCC(C(C)(C)C)CC2)C1=N", "note": "(stereo partly specified)", "values": [{"measurement": "EC50", "setting": "[2]", "result": 29.1, "unit": "µM"}, {"measurement": "EC50", "setting": "Melanocortin receptor 5", "result": 0.6, "unit": "µM"}, {"measurement": "Emax", "setting": "[8]", "result": 68, "unit": "%"}]}
{"smiles": "CCC[C@@H]1CN([C@H](Cc2ccccc2)CN2CCC[C@H]2CN2C(=N)NC[C@H]2C(C)C)C(=N)N1CC1CCC(C(C)(C)C)CC1", "note": "(stereo partly specified)", "values": [{"measurement": "EC50", "setting": "[2]", "result": 2.3, "unit": "µM"}, {"measurement": "Emax", "setting": "[3]", "result": 27, "unit": "%"}, {"measurement": "EC50", "setting": "Melanocortin receptor 5", "result": 0.94, "unit": "µM"}, {"measurement": "EC50", "setting": "Melanocortin receptor 3 [4]", "result": 6.2, "unit": "µM"}]}
{"smiles": "CC(C)C[C@@H]1CNC(=N)N1C[C@@H]1CCCN1C[C@@H](CC1CCCCC1)N1C[C@@H](C(C)C)N(CC23CC4CC(CC(C4)C2)C3)C1=N", "values": [{"measurement": "EC50", "setting": "[2]", "result": 0.57, "unit": "µM"}, {"measurement": "Emax", "setting": "[3]; filed as agonist", "result": 50, "unit": "%"}, {"measurement": "EC50", "setting": "Melanocortin receptor 5", "result": 0.5, "unit": "µM"}, {"measurement": "Emax", "setting": "[8]", "result": 70, "unit": "%"}]}
{"smiles": "CC(C)C[C@@H]1CNC(=N)N1C[C@@H]1CCCN1C[C@@H](CC1CCCCC1)N1C[C@@H](C(C)C)N(CC2CCC(C(C)(C)C)CC2)C1=N", "note": "(stereo partly specified)", "values": [{"measurement": "EC50", "setting": "Melanocortin receptor 5", "result": 0.56, "unit": "µM"}, {"measurement": "Emax", "setting": "[8]", "result": 69, "unit": "%"}, {"measurement": "Emax", "setting": "[7]; filed as agonist", "result": 54, "unit": "%"}, {"measurement": "Kb", "setting": "Melanocortin receptor 4 [5]", "result": 3.16, "unit": "µM"}]}
{"smiles": "CC(C)C[C@@H]1CNC(=N)N1C[C@@H]1CCCN1C[C@@H](Cc1ccccc1)N1C[C@@H]([C@@H](C)O)N(CC2CCC(C(C)(C)C)CC2)C1=N", "note": "(stereo partly specified)", "values": [{"measurement": "EC50", "setting": "Melanocortin receptor 5", "result": 0.53, "unit": "µM"}, {"measurement": "Emax", "setting": "[7]; filed as agonist", "result": 58, "unit": "%"}, {"measurement": "EC50", "setting": "Melanocortin receptor 3 [4]", "result": 0.31, "unit": "µM"}]}
{"smiles": "CCC[C@@H]1CN([C@H](Cc2ccccc2)CN2CCC[C@H]2CN2C(=N)NC[C@H]2CC(C)C)C(=N)N1CC1CCC(C(C)(C)C)CC1", "note": "(stereo partly specified)", "values": [{"measurement": "Emax", "setting": "[3]", "result": 28, "unit": "%"}, {"measurement": "EC50", "setting": "Melanocortin receptor 5", "result": 0.48, "unit": "µM"}, {"measurement": "Emax", "setting": "[8]", "result": 73, "unit": "%"}, {"measurement": "Emax", "setting": "[7]", "result": 38, "unit": "%"}]}
{"smiles": "CC(C)C[C@@H]1CNC(=N)N1C[C@@H]1CCCN1C[C@@H](Cc1ccccc1)N1C[C@@H](C(C)C)N(CC23CC4CC(CC(C4)C2)C3)C1=N", "values": [{"measurement": "EC50", "setting": "Melanocortin receptor 4 [1]", "result": 8.2, "unit": "µM"}, {"measurement": "EC50", "setting": "[2]", "result": 15.5, "unit": "µM"}, {"measurement": "EC50", "setting": "Melanocortin receptor 5", "result": 0.44, "unit": "µM"}, {"measurement": "Emax", "setting": "[8]", "result": 67, "unit": "%"}]}
